Reference: paper PMC2828288 (Journal of medicinal chemistry, 2010)
Read-outs that look alike come from different tables or passages of the source. Values belong to the molecule of their own block, whether it stands above or below them.

Legend:
NTE [1] = target: T1, NTE (Mus musculus, UniProt Q3TRM4); conditions: mice, 20 mg/kg intraperitoneally, or 100 mg/kg orally; cited from earlier work
T1 sequence (Q3TRM4 1-1355): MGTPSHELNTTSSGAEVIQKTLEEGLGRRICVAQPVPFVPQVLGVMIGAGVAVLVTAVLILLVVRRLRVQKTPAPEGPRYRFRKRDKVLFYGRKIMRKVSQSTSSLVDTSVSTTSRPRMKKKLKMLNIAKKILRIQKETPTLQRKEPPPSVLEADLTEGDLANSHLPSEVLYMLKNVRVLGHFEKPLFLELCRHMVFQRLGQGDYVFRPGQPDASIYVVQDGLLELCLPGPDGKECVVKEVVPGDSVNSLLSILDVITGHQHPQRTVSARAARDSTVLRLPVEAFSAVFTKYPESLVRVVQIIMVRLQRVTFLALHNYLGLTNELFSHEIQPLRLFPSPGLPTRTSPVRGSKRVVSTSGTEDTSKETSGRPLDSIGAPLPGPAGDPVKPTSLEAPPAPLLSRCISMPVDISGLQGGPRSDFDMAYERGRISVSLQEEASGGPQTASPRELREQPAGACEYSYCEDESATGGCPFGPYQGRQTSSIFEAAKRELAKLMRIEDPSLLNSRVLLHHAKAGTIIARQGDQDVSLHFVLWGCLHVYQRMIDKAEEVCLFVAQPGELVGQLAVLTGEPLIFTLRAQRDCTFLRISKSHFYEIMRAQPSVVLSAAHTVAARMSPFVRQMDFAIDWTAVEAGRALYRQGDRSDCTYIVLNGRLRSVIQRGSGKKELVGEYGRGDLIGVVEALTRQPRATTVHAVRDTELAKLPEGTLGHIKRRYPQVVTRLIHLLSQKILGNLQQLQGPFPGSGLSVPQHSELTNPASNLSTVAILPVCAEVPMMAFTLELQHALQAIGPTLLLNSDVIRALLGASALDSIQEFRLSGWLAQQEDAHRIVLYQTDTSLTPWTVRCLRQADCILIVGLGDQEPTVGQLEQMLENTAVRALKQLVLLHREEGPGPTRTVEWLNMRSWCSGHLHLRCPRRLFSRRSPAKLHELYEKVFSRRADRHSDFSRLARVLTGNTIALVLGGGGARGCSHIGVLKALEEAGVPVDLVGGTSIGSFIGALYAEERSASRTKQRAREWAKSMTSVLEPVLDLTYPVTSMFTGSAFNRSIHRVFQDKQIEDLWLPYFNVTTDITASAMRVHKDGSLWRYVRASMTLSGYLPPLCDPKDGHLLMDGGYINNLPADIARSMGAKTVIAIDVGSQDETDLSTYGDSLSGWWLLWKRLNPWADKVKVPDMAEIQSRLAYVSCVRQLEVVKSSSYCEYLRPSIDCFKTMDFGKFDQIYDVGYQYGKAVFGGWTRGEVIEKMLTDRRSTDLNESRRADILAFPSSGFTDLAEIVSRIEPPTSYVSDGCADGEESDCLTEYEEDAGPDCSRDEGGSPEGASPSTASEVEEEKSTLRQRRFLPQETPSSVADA

MAGL [2] = conditions: mice, 20 mg/kg intraperitoneally, or 100 mg/kg orally; cited from earlier work
[3] = mice, 20 mg/kg i.p. daily for 6 days; cited from earlier work
FAAH [4] = target: T2, FAAH (Mus musculus, UniProt O08914); conditions: mice, 20 mg/kg intraperitoneally, or 100 mg/kg orally; cited from earlier work
T2 sequence (O08914 1-579): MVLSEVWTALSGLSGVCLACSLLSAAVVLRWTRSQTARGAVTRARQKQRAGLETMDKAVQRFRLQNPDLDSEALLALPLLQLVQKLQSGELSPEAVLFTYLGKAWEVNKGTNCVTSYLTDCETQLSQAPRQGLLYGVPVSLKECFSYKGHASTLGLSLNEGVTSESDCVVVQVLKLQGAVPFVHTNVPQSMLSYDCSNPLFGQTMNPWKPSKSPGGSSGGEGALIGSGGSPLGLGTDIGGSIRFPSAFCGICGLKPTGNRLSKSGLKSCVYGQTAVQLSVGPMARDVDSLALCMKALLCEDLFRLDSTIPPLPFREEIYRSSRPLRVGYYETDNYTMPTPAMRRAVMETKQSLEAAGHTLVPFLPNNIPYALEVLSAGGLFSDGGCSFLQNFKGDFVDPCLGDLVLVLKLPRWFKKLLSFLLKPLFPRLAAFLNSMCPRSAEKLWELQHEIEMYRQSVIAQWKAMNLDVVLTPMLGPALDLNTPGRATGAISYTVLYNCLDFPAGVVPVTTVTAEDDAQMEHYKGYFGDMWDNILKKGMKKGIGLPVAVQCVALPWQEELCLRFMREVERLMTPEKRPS

MAGL [5] = assay: Competitive ABPP; type: biochemical, mouse; conditions: brain proteome
NTE [6] = target: T1, NTE; assay: NTE activity after in vivo administration to mice; conditions: 20 mg/kg, i.p., data not shown
FAAH [7] = target: T2, FAAH; assay: FAAH activity after in vivo administration to mice; conditions: administration to mice at doses that reduced MAGL activity; data not shown
[8] = system: serine hydrolases in the mouse brain membrane proteome; type: biochemical; conditions: competitive ABPP
Outline: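 Mouse brain tissue Dounce-homogenized in PBS pH 7.5, spun at 1,400 × g for 5 min, then at 64,000 × g for 45 min; the membrane pellet was resuspended in PBS by sonication. Proteome at 1 mg/ml was preincubated with test compound at the indicated concentrations for 30 min at 37 °C. FP-rhodamine (1 μM final) was then added for 30 min at 25 °C, followed by SDS-PAGE and in-gel fluorescence scanning.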

total brain 2-AG levels = conditions: upon administration to mice; cited from earlier work

SMILES: O=C(Oc1ccc([N+](=O)[O-])cc1)N1CCN(Cc2cccc(Oc3ccccc3)c2)CC1 [Compound 2]
NTE inhibition in vivo (NTE [1]): no inhibition of NTE was observed
MAGL blockade in vivo (MAGL [2]): completely blocked
death or overt signs of discomfort on chronic administration [3]: did not produce death or overt signs of discomfort
FAAH blockade in vivo (FAAH [4]): completely blocked

SMILES: COc1ccc(C(O)(c2ccc(OC)c(OC)c2)C2CCN(C(=O)Oc3ccc([N+](=O)[O-])cc3)CC2)cc1OC [Compound 33c, 4-nitrophenyl 4-(bis(3,4-dimethoxyphenyl)(hydroxy)methyl)piperidine-1-carboxylate]
Selectivity (MAGL [5]; MAGL over FAAH (ratio of IC50s)): >38
selectivity for MAGL over FAAH (MAGL [5]): 40–400 fold

SMILES: COc1ccccc1C(O)(c1ccccc1OC)C1CCN(C(=O)Oc2ccc([N+](=O)[O-])cc2)CC1 [Compound 33b, 4-nitrophenyl 4-(hydroxybis(2-methoxyphenyl)methyl)piperidine-1-carboxylate]
selectivity for MAGL over FAAH (MAGL [5]): ~ 10 fold

SMILES: O=C(Oc1ccc([N+](=O)[O-])cc1)N1CCN(Cc2ccc(-c3ccccc3)s2)CC1 [Compound 36h, 4-nitrophenyl 4-((5-phenylthiophen-2-yl)methyl)piperazine-1-carboxylate]
NTE inhibition in vivo (NTE [6]): inhibited NTE

FAAH activity in vivo (FAAH [7]): significantly blocked FAAH activity
SMILES: COc1ccc(C(O)(c2ccc(OC)cc2)C2CCN(C(=O)Oc3ccc([N+](=O)[O-])cc3)CC2)cc1 [Compound 6]

SMILES: O=C(Oc1ccc([N+](=O)[O-])cc1)N1CCN(C(c2ccc(F)cc2)c2ccc(F)cc2)CC1 [Compound 5]
FAAH activity in vivo (FAAH [7]): significantly blocked FAAH activity

SMILES: CN(C(=O)Oc1ccc([N+](=O)[O-])cc1)C(c1ccccc1)c1ccccc1 [Compound 9b, 4-nitrophenyl benzhydryl(methyl)carbamate]
activity against FAAH, MAGL and other serine hydrolases [8]: inactive

SMILES: O=C(Oc1ccc([N+](=O)[O-])cc1)N1CCN(Cc2cccc(Oc3cc(Cl)cc(Cl)c3)c2)CC1 [Compound 36q, 4-nitrophenyl 4-(3-(3,5-dichlorophenoxy)benzyl)piperazine-1-carboxylate]
activity against FAAH, MAGL and other serine hydrolases [8]: unable to inhibit any of the hydrolases

SMILES: CN(CCC(c1ccccc1)c1ccccc1)C(=O)Oc1ccc([N+](=O)[O-])cc1 [Compound 9a, 4-nitrophenyl 3,3-diphenylpropyl(methyl)carbamate]
activity against FAAH, MAGL and other serine hydrolases [8]: inactive

SMILES: O=C(Oc1ccc([N+](=O)[O-])cc1)N1CCC(C(O)(c2ccc3c(c2)OCO3)c2ccc3c(c2)OCO3)CC1 [Compound 1, 4-nitrophenyl 4-(dibenzo[d][1,3]dioxol-5-yl(hydroxy)methyl)piperidine-1-carboxylate]
elevation of total brain 2-AG levels (total brain 2-AG levels): > 8 fold

SMILES: COc1ccc(C(O)(c2ccc(OC)cc2)C2CCN(C(=O)Oc3ccc([N+](=O)[O-])cc3)C2)cc1 (stereo not drawn) [Compound 15, 4-nitrophenyl 3-(hydroxybis(4-methoxyphenyl)methyl)pyrrolidine-1-carboxylate]
activity against FAAH, MAGL and other serine hydrolases [8]: inactive
